Compound activity from PubChem.
RanGTP-Impb inh: inhibitors of RanGTP-importin-beta interaction, primary screen, biochemical, FRET, CFP-Ran, YFP-importin-beta, homogeneous; inhibition, % (no concentration beside the values); 300,000 compounds, 1.1% hits; cell-free CFP-Ran/YFP-importin-beta FRET ratio;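 active = more than half of the replicate wells show a fall in the fluorescence ratio signal beyond about 16%, limit read from the data, passing the limit was not always enough; inconclusive = exactly half of the replicate wells pass the set limit; inactive = fewer than half of replicates pass the limit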;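 also: 0% = DMSO wells and 100% = Ran loaded with GDP instead of GTP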
Hck Nef HTS: inhibitors of human Hck kinase activated by Nef | Recombinant Hck-YEEI plus Nef, Z-Lyte FRET kinase assay | inhibition, % at 20 µM | 220,000 compounds, 0.68% hits;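 active = Hck-Nef kinase inhibition above about 50%, limit read from the data; inactive = inhibition below that limit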;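 also: 0% = DMSO with Hck plus Nef and 100% = Hck alone without Nef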
14-3-3 Bad inh: disrupts binding of bovine 14-3-3 zeta to phospho-Bad peptide; P63103; TR-FRET 14-3-3zeta/Dy647-pBad peptide displacement, 1 h; inhibition, % at 21.7 µM; 220,000 compounds, 0.71% hits;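 active = inhibition above about 70%, limit read from the data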;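 also: 0% = full 14-3-3 plus peptide FRET controls and 100% = background without 14-3-3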
Target sequence (P63103 whole entry, looked up): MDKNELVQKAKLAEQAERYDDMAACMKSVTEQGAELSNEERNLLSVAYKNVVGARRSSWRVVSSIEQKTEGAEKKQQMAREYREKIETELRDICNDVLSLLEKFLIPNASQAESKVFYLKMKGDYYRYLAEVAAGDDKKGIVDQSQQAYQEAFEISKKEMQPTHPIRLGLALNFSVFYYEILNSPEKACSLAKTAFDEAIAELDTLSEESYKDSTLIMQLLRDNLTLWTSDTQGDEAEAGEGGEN
Runt-SMMHC FRET: blocks binding of human RUNX1 Runt domain to CBFb-SMMHC; Q01196+Q13951; Cerulean-Runt/Venus-CBFb-SMMHC FRET ratio 530/480, 1 h; inhibition, % at 20 µM; 220,000 compounds, 0.74% hits; AID 1434;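 active = mean inhibition across duplicate retests at 20 µM reaching about 50%, limit read from the data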;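 also: 0% = DMSO wells and 100% = wells with excess untagged CBFb-SMMHC; inhibitors lower the FRET ratio by blocking Runt binding to CBFb-SMMHC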
Runt-CBFb FRET: blocks binding of human RUNX1 Runt domain to CBFb; 220,000 compounds, 0.46% hits; Cerulean-Runt/Venus-CBFb FRET ratio 530/480, 1 h; Q01196+Q13951; AID 1496; inhibition, % at 20 µM;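 active = inhibition over about 50% at 20 µM in the single-dose screen, limit read from the data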;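 also: 0% = DMSO wells and 100% = excess unlabeled CBFb competitor control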
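Doses: 20 µM compound in 1% DMSO | Material: Cerulean-labeled Runt domain protein | Amount: Each fluorescent fusion protein 100 nM | Schedule: Two 1 h room-temperature incubations shielded from light | Measured by: FRET fluorescence | Evaluation: Loss of energy transfer signal | Controls: Unlabeled CBFb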
Tb hexokinase: T. brucei hexokinase 1 inhibition; 220,000 compounds, 0.11% hits; recombinant TbHK1, G6PDH-coupled NADH A340; inhibition, % at 10 µM;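 active = inhibition of 50% or more in the single-dose primary screen; inactive = inhibition below 50%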
Starred values were filed as active, the others as inactive; [ ] = another dose, or the depositor's remark. In the library only some 2.2% were active in any assay of this set; here they are far more common.

Results for c1coc(CNc2c3c(nc4ccccc24)CCC3)c1 ?
RanGTP-Impb inh: 78.9*; Hck Nef HTS: 7.1; 14-3-3 Bad inh: 3.2; Runt-SMMHC FRET: 44.4; Runt-CBFb FRET: 12.3; Tb hexokinase: -22.5

Results for CCc1ccc(/C=C2\Oc3cc(OS(C)(=O)=O)ccc3C2=O)cc1 ?
RanGTP-Impb inh: 2.8; Hck Nef HTS: 0.6; 14-3-3 Bad inh: -3.8; Runt-SMMHC FRET: -6.0; Runt-CBFb FRET: -8.0; Tb hexokinase: -21.0

How did CCC1CCCCN1C(=O)CCC(=O)Nc1nnc(C(F)(F)F)s1 (stereo not given) do in these assays?
RanGTP-Impb inh: 3.3

What do the screens show for `CCNC(=O)c1cc2c(=O)n3cccc(C)c3nc2n(Cc2ccc(C)cc2)c1=N`?
RanGTP-Impb inh: active; Hck Nef HTS: 70.7*; 14-3-3 Bad inh: 9.9; Runt-SMMHC FRET: 41.0; Runt-CBFb FRET: 11.1; Tb hexokinase: -7.2

How did CSc1nc2nc(-c3ccccc3)cc(=O)n2[nH]1 do in these assays?
RanGTP-Impb inh: 1.4; Hck Nef HTS: -0.2; 14-3-3 Bad inh: 78.8*; Runt-SMMHC FRET: -109.2; Runt-CBFb FRET: -1.7; Tb hexokinase: -6.8

How did Cc1[nH]c(=O)[nH]c(=O)c1/C=N/NC(=O)[C@H](C)N do in these assays?
RanGTP-Impb inh: 1.1; Hck Nef HTS: -6.7; 14-3-3 Bad inh: 2.2; Runt-SMMHC FRET: -3.3; Runt-CBFb FRET: 0.1; Tb hexokinase: -8.0

Results for COc1ccc(OC)c(NC(=S)NCCCN2CCOCC2)c1 ?
RanGTP-Impb inh: -6.6; Hck Nef HTS: -2.3; 14-3-3 Bad inh: -3.0; Runt-SMMHC FRET: -3.9; Runt-CBFb FRET: -2.5; Tb hexokinase: 33.7

What do the screens show for `COc1ccc2[nH]c3c(=O)n(/N=C/[C@H]4C(C)C=C(C)CC4C)c(=O)[nH]c3c2c1` (stereo not given in full)?
RanGTP-Impb inh: -0.4; Hck Nef HTS: 8.1; 14-3-3 Bad inh: 7.9; Runt-SMMHC FRET: -0.9; Runt-CBFb FRET: -1.6; Tb hexokinase: -4.5

What do the screens show for `Cc1nc2c(oc3ccc(Cl)cc32)c(=O)[nH]1`?
RanGTP-Impb inh: 1.0; Hck Nef HTS: 8.1; 14-3-3 Bad inh: 2.9; Runt-SMMHC FRET: -6.5; Runt-CBFb FRET: 2.6; Tb hexokinase: -6.0

Results for CCCCn1c2nc3ccccc3nc2c2c(=N)oc(C)nc21 ?
Runt-SMMHC FRET: 78.9*; Runt-CBFb FRET: 45.8

How did O=C(Cn1cncc1-c1ccc([N+](=O)[O-])cc1)Nc1cccc2ccccc12 do in these assays?
RanGTP-Impb inh: 3.2; Hck Nef HTS: 3.1; 14-3-3 Bad inh: 72.5*[fluorescence artefact?]; Runt-SMMHC FRET: -0.3; Runt-CBFb FRET: 1.9; Tb hexokinase: -7.0

What do the screens show for `CCN(CC)Cc1c(O)ccc2c(-c3ccccc3)cc(=O)oc12`?
RanGTP-Impb inh: 1.1; Hck Nef HTS: 3.6; 14-3-3 Bad inh: 5.8; Runt-SMMHC FRET: -71.1; Runt-CBFb FRET: -18.0; Tb hexokinase: -13.6

What do the screens show for `COc1ccc(C2C(C#N)=C(N)Oc3cc(O)ccc32)cc1OC` (stereo not given)?
RanGTP-Impb inh: 55.7*; Hck Nef HTS: 4.4; 14-3-3 Bad inh: -5.8; Runt-SMMHC FRET: 42.0; Runt-CBFb FRET: 9.9; Tb hexokinase: 8.4

What do the screens show for `N#CC(c1nc2ccccc2nc1OCCO)S(=O)(=O)c1ccccc1` (stereo not given)?
RanGTP-Impb inh: 23.5*; Hck Nef HTS: 2.1; 14-3-3 Bad inh: 6.3; Runt-SMMHC FRET: -3.8; Runt-CBFb FRET: -1.5; Tb hexokinase: -6.7

Results for NC(=O)c1ccccc1N/C=C/C(=O)c1ccc(Cl)cc1Cl ?
RanGTP-Impb inh: 43.9*; Hck Nef HTS: 5.3; 14-3-3 Bad inh: -11.7; Runt-SMMHC FRET: 16.5; Runt-CBFb FRET: 5.0; Tb hexokinase: -23.6

Results for COc1ccc(C2=CC3=CC(=O)C(C)(O)C(=O)C3=CO2)cc1 (stereo not given) ?
RanGTP-Impb inh: -10.2

How did COC(=O)C(C)N1C(=O)S/C(=C\c2ccc(-c3ccc(C(=O)O)cc3C)o2)C1=O (stereo not given) do in these assays?
RanGTP-Impb inh: 17.3*

Results for COc1ccc(-c2cc(C(=O)NCC3CCCO3)c3ccccc3n2)cc1 (stereo not given) ?
RanGTP-Impb inh: -3.3; Hck Nef HTS: 0.9; 14-3-3 Bad inh: -0.6; Runt-SMMHC FRET: 1.0; Runt-CBFb FRET: -0.5; Tb hexokinase: -6.9

Results for Nc1cccc2c1C(=O)N(C(=O)/C=C/c1cccc(F)c1)C2=O ?
RanGTP-Impb inh: 27.4*; Hck Nef HTS: 16.3; 14-3-3 Bad inh: 9.9; Runt-SMMHC FRET: 89.6*; Runt-CBFb FRET: -42.0; Tb hexokinase: -15.7

Results for O=C1CCc2cc(S(=O)(=O)NCc3ccccc3Cl)cc3c2N1CC3 ?
RanGTP-Impb inh: 2.3

Results for Cc1ccc(N2CCCC2=O)cc1S(=O)(=O)N1CCOCC1 ?
RanGTP-Impb inh: -0.4

Results for CCc1nc2sc(C(C)=O)c(N)c2c2c1CCCC2 ?
RanGTP-Impb inh: 28.0*; Hck Nef HTS: 37.1; 14-3-3 Bad inh: 1.7; Runt-SMMHC FRET: 81.0*; Runt-CBFb FRET: 34.1; Tb hexokinase: 7.5

Results for CCC(=O)N(CC)Cc1cc(=O)[nH]c2ccccc12 ?
RanGTP-Impb inh: 0.0; Hck Nef HTS: -6.7; 14-3-3 Bad inh: 5.7; Runt-SMMHC FRET: -1.5; Runt-CBFb FRET: -1.4; Tb hexokinase: -8.2

What do the screens show for `Cc1nc(N2CCN(c3ccccc3)CC2)[nH]c(=O)c1Cc1ccccc1`?
RanGTP-Impb inh: 8.4; Hck Nef HTS: -0.8; 14-3-3 Bad inh: 91.5*; Runt-SMMHC FRET: 2.3; Runt-CBFb FRET: -1.4; Tb hexokinase: -3.6

Results for CC1CN(C(=O)COC(=O)c2nn(-c3ccccc3)c(=O)c3ccccc23)CC(C)O1 (stereo not given) ?
RanGTP-Impb inh: 3.4; Hck Nef HTS: 25.8; 14-3-3 Bad inh: -11.1; Runt-SMMHC FRET: -0.2; Runt-CBFb FRET: 0.5; Tb hexokinase: -2.3

Results for CCOc1ccc(NC(=S)N2CCN(CCN3C(=O)c4cccc5cccc(c45)C3=O)CC2)cc1 ?
RanGTP-Impb inh: 2.2; Hck Nef HTS: 27.7; 14-3-3 Bad inh: 8.9; Runt-SMMHC FRET: 0.8; Runt-CBFb FRET: -3.1; Tb hexokinase: -8.4

What do the screens show for `CC(=O)c1cc2c(O)c(O)ccc2o1`?
RanGTP-Impb inh: -0.3; Hck Nef HTS: 4.1; 14-3-3 Bad inh: 12.6; Runt-SMMHC FRET: 1.9; Runt-CBFb FRET: 6.1; Tb hexokinase: -10.5

Results for Cc1ncc(CO)c(/C=N/NC(=O)c2cc(Br)ccc2O)c1O ?
RanGTP-Impb inh: 1.9; Hck Nef HTS: 8.9; 14-3-3 Bad inh: -15.4; Runt-SMMHC FRET: -25.0; Runt-CBFb FRET: 0.6; Tb hexokinase: 1.5

What do the screens show for `Cc1ccc(NC(=O)c2ccccc2OCC(=O)Nc2cccc(Cl)c2C)nc1`?
RanGTP-Impb inh: -1.8; Hck Nef HTS: 23.5; 14-3-3 Bad inh: 65.7; Runt-SMMHC FRET: 4.0; Runt-CBFb FRET: 1.7; Tb hexokinase: -0.4

What do the screens show for `COc1ccc(CCNC2CC(=O)N(CCc3ccccc3)C2=O)cc1OC` (stereo not given)?
RanGTP-Impb inh: inconclusive; Hck Nef HTS: -0.6; Runt-SMMHC FRET: -2.5; Runt-CBFb FRET: 0.6; Tb hexokinase: -0.3
